Activity calls are given as the source filed them. The rule behind the calls is not given here.

By IC50 is commonly meant the concentration that inhibits the measured activity by half. As usually defined, the inhibition is how much of the control response was suppressed.

Holding throughout (format): functional
Assay [1] can be described thus: Ex vivo inhibition of leukotriene formation in calcium ionophore activated human neutrophilic granulocyte by ELISA. In a few lines:
(§1)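 Human neutrophil granulocytes carrying 5-LOX activity, isolated by sedimentation rate and lysis tolerance. Cells activated with calcium ionophore, then incubated with test sample and arachidonic acid. Reaction stopped with formic acid and centrifuged. Supernatant diluted 50-fold; LTB4 measured by competitive EIA (18 h, 4 °C; Ellman's development; 412 nm). Samples tested at 50, 25, 10, 5 and 1 µM in duplicate. Inhibition given as percent of control; IC50 by probit-log analysis. Trypan blue viability check.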

Assay [2] can be described thus: (§2) Ex vivo inhibition of leukotriene formation in calcium ionophore activated human neutrophilic granulocyte at 50 uM by ELISA. The method, boiled down: as §1
(ELISA stands for enzyme-linked immunosorbent assay.)

Assay [3] can be described thus: Ex vivo inhibition of leukotriene formation in calcium ionophore activated human neutrophilic granulocyte at 25 uM by ELISA. The method, boiled down: as §1
The species entered for the next assay is Homo sapiens. The assay is described as §2. The method, boiled down: as §1

For the molecule `Oc1cc(O)cc(/C=C/c2ccccc2)c1` [PINOSYLVIN], in assay [1], the half-inhibitory concentration (IC50) was determined as 22.7 µM.
Regarding `COc1ccccc1CCc1cc(O)c(C)c(O)c1` [STILBOSTEMIN D], the half-inhibitory concentration (IC50) in assay [1] is more than 50 µM. The inhibition at 50 µM in assay [2] was less than 10%.
With `Oc1ccc(/C=C/c2cc(O)cc(O)c2)cc1` [RESVERATROL], the IC50 in assay [1] was more than 50 µM. The inhibition at 50 µM in assay [2] was less than 10%.
For the molecule `COc1c(O)ccc2c1CCc1c(C)c(O)c(C)c(OC)c1-2` [STEMANTHRENE C], the inhibition at 25 µM in assay [3] amounted to 100%.
`COc1cc(O)c(C)c(-c2cc3c(O)cccc3o2)c1` [STEMOFURAN D]: the half-inhibitory concentration (IC50) in assay [1] turned out to be 30.3 µM.
Still for that read-out and setting: then `COc1cc(O)cc(-c2cc3c(O)cccc3o2)c1` [STEMOFURAN B], with 23.3 µM.
Turning to `COc1cc(-c2cc3c(O)c(C)ccc3o2)c(C)c(O)c1C` [STEMOFURAN G], the 50% inhibitory concentration (IC50) in assay [1] amounted to 3.7 µM.
Regarding `COc1cc2c(c(O)c1C)-c1ccc(O)c(OC)c1CC2` [STEMANTHRENE B], in assay [3], the inhibition at 25 µM is 100%.
On to `Cc1c(O)cc(-c2cc3ccccc3o2)cc1O` [STEMOFURAN C], for which the half-maximal inhibitory concentration (IC50) in assay [1] was more than 50 µM. Also, in assay [2], the inhibition at 50 µM was determined as 10%.
For `COc1cc(O)c(C)c2c1-c1ccc(O)c(OC)c1CC2` [STEMANTHRENE D], in assay [1], the IC50 came to 4.8 µM.
As for `COc1cc(O)c(C)c(CCc2cccc(O)c2OC)c1` [STILBOSTEMIN F], the IC50 in assay [1] was more than 50 µM. The inhibition at 50 µM in assay [2] is less than 10%.
`Cc1c(O)cc(CCc2ccccc2)cc1O` [STILBOSTEMIN B]: the concentration for half-maximal inhibition (IC50) in assay [1] was more than 50 µM. Besides, the inhibition at 50 µM in assay [2] was 10%.
As for `COc1cc(CCc2cccc(O)c2OC)cc(O)c1C` [STILBOSTEMIN G], the half-inhibitory concentration (IC50) in assay [1] amounted to 25.8 µM.
Consider `Oc1cc(O)cc(CCc2ccccc2)c1` [DIHYDROPINOSYLVIN], for which the IC50 in assay [1] is more than 50 µM. For the same molecule, in assay [2], the inhibition at 50 µM was 10%.
Regarding `CC[C@@H]1[C@H]2CCCCN3[C@H]2[C@H](C[C@H]3[C@@H]2C[C@H](C)C(=O)O2)[C@@H]2[C@H]1OC(=O)[C@H]2C` [TUBEROSTEMONINE], the IC50 in assay [1] is more than 50 µM. Moreover, in the assay filed under Homo sapiens, the outcome was inactive.
For `COc1ccccc1CCc1cc(O)cc(O)c1` [STILBOSTEMIN A], the IC50 in assay [1] is more than 50 µM. In addition, the inhibition at 50 µM in assay [2] was less than 10%.
Turning to `CC(c1cc2ccccc2s1)N(O)C(N)=O` (centres undefined) [ZILEUTON], in assay [1], the half-inhibitory concentration (IC50) was determined as 10.4 µM.
As for `CC[C@@H]1[C@H]2CCCCN3[C@H]2[C@@H](C[C@H]3[C@@H]2C[C@H](C)C(=O)O2)[C@H]2[C@@H]1OC(=O)[C@H]2C` [NEOTUBEROSTEMONINE], the IC50 in assay [1] is more than 50 µM. In addition, the result in the assay filed under Homo sapiens was inactive.
With `COc1cc(-c2cc3c(O)cccc3o2)c(C)c(OC)c1C` [STEMOFURAN J], the half-inhibitory concentration (IC50) in assay [1] amounted to 26.3 µM.
For `COc1c(O)ccc2c1CCc1cc(O)c(C)c(OC)c1-2` [STEMANTHRENE A], in assay [1], the 50% inhibitory concentration (IC50) is 8.5 µM.

The values are drawn from ChEMBL document CHEMBL1142567, “Inhibition of leukotriene biosynthesis by stilbenoids from Stemona species” (J Nat Prod, 2005).
